This passage reports folding enthalpy and Tm results from the array DNA melting data of Ke et al. (doi:10.1101/2024.01.08.574731).

The nature of series [1]: folding enthalpy; higher = less favourable; fluorescence melt of hairpins on a sequencing array, two-state fit. Particulars: sodium 0.088 M. The gist of the method:
(§1)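 On a sequenced MiSeq flow cell, library hairpins with annealed Cy3 and quencher oligos were imaged for Cy3 fluorescence in 2.5 °C steps up to 60 °C, in 50 mM Na-HEPES pH 8.0, 25 mM NaCl. Normalisation used pre-quench Cy3 and control constructs. Bootstrapped two-state fits gave melting temperature and folding enthalpy, combined by inverse variance across four replicates and with fitted temperatures raised by 9.35 °C to match UV melts.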

The nature of series [2]: melting temperature; fluorescence melt of hairpins on a sequencing array, two-state fit, raised by 9.35 °C to match UV melts. Particulars: sodium 0.088 M. The gist of the method:
as §1

GATCAGCAAACTGATC ((((((....)))))): the folding enthalpy in series [1] is -32 kcal/mol. In series [2], the Tm turned out to be 48.2 °C.
In the same order, the values of GAGAAACCGAAAGGTCTC (((..(((....)))))) are -16.8 kcal/mol and 34.1 °C.
For GAGCGCGAAAGCGCCCTC ((((((....)))..))), in that order: -7.61 kcal/mol and 46.8 °C.
Turning to GAGATACGAAAGTAACTC (((.(((....))).))), the folding enthalpy in series [1] is -26 kcal/mol. Also, the Tm in series [2] stood at 44.7 °C.
On to GAGCACGAAAGTGACTC ((((((....))).))), for which, in series [1], the folding enthalpy was -19.5 kcal/mol. Moreover, in series [2], the Tm amounted to 47.3 °C.
Regarding GACCTTCCGAAAGGAGTC (((..(((....)))))), in series [1], the folding enthalpy is -11.8 kcal/mol. In addition, the Tm in series [2] is 26.4 °C.
Take GTCAAGAAATTGAC (((((....))))): the folding enthalpy in series [1] is -21.6 kcal/mol. In addition, the Tm in series [2] was 40.8 °C.
In the same order, the values of GGACTGAAAAGTCC (((((....))))) are -25.9 kcal/mol and 59.9 °C.
For GGGCTGCCGAAAGGCCCC (((..(((....)))))), in that order: -16 kcal/mol and 46.2 °C.
For GGGGAAGAAATTCCCC ((((((....)))))), in that order: -30.8 kcal/mol and 57.1 °C.
For the sequence GATCAAACCATTGATC ((((((....)))))), the folding enthalpy in series [1] was -31.2 kcal/mol. Moreover, in series [2], the Tm came to 42.1 °C.
For GACTTGGGAAACTGAGTC ((((..(....)..)))), in that order: -32 kcal/mol and 33.5 °C.
For the sequence GGCTGCGAAAGCATGCC ((((((....))).))), in series [1], the folding enthalpy was -21.6 kcal/mol. Further, the Tm in series [2] was determined as 66.7 °C.
In the same order, the values of GATCCGGGCCGGATC ((((((...)))))) are -46.2 kcal/mol and 60.3 °C.
For GATCCCGAAAGGGGAATC ((((((....)))..))), in series [1], the folding enthalpy was -12.3 kcal/mol. The Tm in series [2] was found to be 36.1 °C.
For GAGAGCGGAAACGCTTTC ((.((((....)))).)), in that order: -17.3 kcal/mol and 46.4 °C.
As for GCAGTGCGAAAGCACAGC ((.((((....)))).)), in series [1], the folding enthalpy is -17.1 kcal/mol. The Tm in series [2] was determined as 68.2 °C.
In the same order, the values of GTTCTGCCGAAAGGCAAC (((..(((....)))))) are -7.25 kcal/mol and 25.1 °C.
For GATTCCGAAAGGAGATC ((((((....))).))), in that order: -21.3 kcal/mol and 33.7 °C.
GATCTGATATCAGATC ((((((....)))))): in series [1], the folding enthalpy was -40.1 kcal/mol. In addition, the Tm in series [2] stood at 51 °C.
For GGCACAGGAAACCATGCC ((((..(....)..)))), the folding enthalpy in series [1] is -16.3 kcal/mol. In addition, in series [2], the Tm came out at 36.1 °C.
For GATCCACGCTGGATC ((((((...)))))), in that order: -31.3 kcal/mol and 51.6 °C.
In the same order, the values of GCTCGGCGAAAGCAGGGC ((.(.((....)).).)) are -14 kcal/mol and 67.7 °C.
With GACCAACGAAAGTTTGTC (((.(((....))).))), the folding enthalpy in series [1] was -26.9 kcal/mol. For the same sequence, the Tm in series [2] was determined as 41.7 °C.
In the same order, the values of GGGGATGAAAATCCCC ((((((....)))))) are -33.7 kcal/mol and 66.2 °C.
For GGTGATCGAAAGATTACC (((.(((....))).))), in that order: -46.1 kcal/mol and 51.1 °C.
In the same order, the values of GAGTGCGGAAACGCGCTC (((.(((....))).))) are -31.7 kcal/mol and 66.1 °C.
Regarding GATCAAAAAATTGATC ((((((....)))))), in series [1], the folding enthalpy was -17.5 kcal/mol. For the same sequence, in series [2], the Tm was 32.4 °C.
In the case of GCAACGCGAAAGCGAGGC ((..(((....)))..)), the folding enthalpy in series [1] is -13.5 kcal/mol. Also, the Tm in series [2] was determined as 59.9 °C.
For the sequence GCACATCGAAAGATCTGC (((.(((....))).))), the folding enthalpy in series [1] is -28.3 kcal/mol. Besides, the Tm in series [2] was 36 °C.
With GAAAACGGAAACGTTTCC (.(((((....))))).), the folding enthalpy in series [1] is -15.1 kcal/mol. In addition, the Tm in series [2] is 34.1 °C.
